Drawing on ChEMBL document CHEMBL1148833, “3-Hydroxychromones as cyclin-dependent kinase inhibitors: synthesis and biological evaluation” (Bioorg Med Chem Lett, 2007), this text covers IC50 and GI50 for 22 compounds.

Assay [1] addresses Cyclin-dependent kinase 2 (Homo sapiens, UniProt P24941). The assay can be described thus: Inhibition of CDK2.
For assay [2], the system named is EJ. The assay can be described thus: Cytotoxicity against EJ cells after 48 hrs. The assay is classed as functional. To be noted: Homo sapiens. Summed up: (§1)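 Exponentially growing cells exposed to compound at various concentrations for 48 h, then cell numbers measured; concentration giving 50% growth inhibition determined; means of three experiments.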
For assay [3], the system named is SW-620. As to the kind of experiment: Cytotoxicity against SW620 cells after 48 hrs. The assay is classed as functional. To be noted: Homo sapiens, SW-620, 48 h. Summed up: as §1
Assay [4] relates to MDA-MB-468. The assay can be described thus: Cytotoxicity against MDA-MB-468 cells after 48 hrs. It counts as functional. To be noted: Homo sapiens, MDA-MB-468, 48 h. Summed up: as §1
Assay [5] concerns HCT-116. As to the kind of experiment: Cytotoxicity against HCT116 cells after 48 hrs. It counts as functional. To be noted: Homo sapiens, HCT-116, 48 h. Summed up: as §1
Assay [6] deals with Cyclin-dependent kinase 1 (Homo sapiens, UniProt P06493). As to the kind of experiment: Inhibition of CDK1.
Cyclin-dependent kinase 1, sequence (P06493 whole entry): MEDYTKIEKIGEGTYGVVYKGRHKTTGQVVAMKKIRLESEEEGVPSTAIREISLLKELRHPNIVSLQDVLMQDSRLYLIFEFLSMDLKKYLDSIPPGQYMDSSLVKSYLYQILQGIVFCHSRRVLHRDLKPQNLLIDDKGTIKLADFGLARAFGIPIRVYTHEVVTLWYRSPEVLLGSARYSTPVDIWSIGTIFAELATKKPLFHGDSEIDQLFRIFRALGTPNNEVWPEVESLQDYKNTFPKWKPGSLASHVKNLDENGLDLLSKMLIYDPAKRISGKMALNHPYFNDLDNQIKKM

In general, IC50 refers to the concentration that gives 50% inhibition. High values mean lower potency, low ones higher potency. As to `O=c1c(O)c(-c2ccc(O)c(O)c2)oc2ccccc12`, the midpoint of inhibition in assay [1], the IC50, lay at 4000 nM.
The same measure, in the same setting: the same measure for `O=c1cc(-c2ccc(O)c(O)c2)oc2c(O)c(O)ccc12`: more than 500000 nM.
As for `O=c1cc(-c2ccc(O)c(O)c2)oc2ccccc12`, in assay [1], the IC50 is more than 500000 nM.
Same read-out and setting: the result for `CCN(CC)c1cc(C)cc2c(=O)c(O)c(-c3ccc(O)c(O)c3)oc12` reads 1600 nM.
Still for that read-out and setting: the result for `Cc1cc(N)c2oc(-c3ccc(O)c(O)c3)c(O)c(=O)c2c1` reads 630 nM; that for `Cc1cc(N2C(=O)CNC2=O)c2oc(-c3ccc(O)c(O)c3)c(O)c(=O)c2c1`, 4000 nM.
Usually GI50 stands for the concentration that inhibits growth by half. A higher GI50 goes with less potent growth inhibition. In assay [1], `Cc1cc(N2C(=O)CN(C)C2=O)c2oc(-c3ccc(O)c(O)c3)c(O)c(=O)c2c1` registered an IC50 of 56 nM. In assay [2], this compound returned a GI50 of 1100 nM.
For `Cc1cc(N2CCCS2(=O)=O)c2oc(-c3ccc(O)c(O)c3)c(O)c(=O)c2c1`, the GI50 was found to be 900 nM in assay [3], 1000 nM in assay [4], 280 nM in assay [5] and 600 nM in assay [2]. In assay [6], the IC50 was found to be 130 nM.
For the compound `Cc1cc(N2CCCC2)c2oc(-c3ccc(O)c(O)c3)c(O)c(=O)c2c1`, 3000 nM corresponded to half-maximal inhibition in assay [1] (IC50).
On the same count and under the same terms, the same measure for `Cc1cc(N2CCCCC2)c2oc(-c3ccc(O)c(O)c3)c(O)c(=O)c2c1`: 2600 nM; for `Cc1cc(N2CCN(C)CC2)c2oc(-c3ccc(O)c(O)c3)c(O)c(=O)c2c1`: 640 nM.
In assay [1], `Cc1cc(N2C(=O)CCC2=O)c2oc(-c3ccc(O)c(O)c3)c(O)c(=O)c2c1` returned an IC50 of 1500 nM. In assay [2], halving of growth (GI50) required 1200 nM.
Regarding `Cc1cc(N2CCCS2(=O)=O)c2oc(-c3ccc(O)cc3)c(O)c(=O)c2c1`, the GI50 in assay [3] stood at 570 nM; in assay [4] it was 620 nM; in assay [5], 340 nM; in assay [2], 270 nM. Inhibition in assay [6] was half-maximal at 450 nM (IC50).
For the compound `Cc1cc(N2CCCC2=O)c2oc(-c3ccc(O)c(O)c3)c(O)c(=O)c2c1`, in assay [1], the IC50 is 1600 nM.
Still for that read-out and setting: the same measure for `Cc1cc(N2C(=O)CCCC2=O)c2oc(-c3ccc(O)c(O)c3)c(O)c(=O)c2c1`: 4400 nM.
The compound `Cc1cc(N2CCCS2(=O)=O)c2oc(-c3ccc(O)c(C#N)c3)c(O)c(=O)c2c1` had an IC50 in assay [6] of 160 nM.
In the case of `Cc1cc(N2CCCS2(=O)=O)c2oc(-c3ccc(O)c(C(F)(F)F)c3)c(O)c(=O)c2c1`, the GI50 was 910 nM in assay [5] and 1300 nM in assay [2]. The IC50 came to 1700 nM in assay [1] and 63 nM in assay [6].
Turning to `Cc1cc(N2CCCS2(=O)=O)c2oc(-c3ccc(O)c(Cl)c3)c(O)c(=O)c2c1`, the GI50 in assay [3] came out at 64 nM; in assay [4], 180 nM; in assay [5], 37 nM; in assay [2], 65 nM. The half-inhibitory concentration (IC50) in assay [1] was determined as 190 nM; in assay [6], 33 nM.
On to `Cc1cc(N2CCCS2(=O)=O)c2oc(-c3ccc(O)c(Br)c3)c(O)c(=O)c2c1`, for which the GI50 in assay [3] worked out at 52 nM; in assay [4] it was 230 nM; in assay [5] it was 17 nM; in assay [2], 64 nM. In addition, 19 nM corresponded to half-maximal inhibition in assay [6] (IC50).
`O=c1c(O)c(-c2ccc(O)c(O)c2)oc2cc(O)ccc12` [FISETIN] returned an IC50 in assay [1] of 5000 nM.
Regarding `O=c1cc(-c2ccc(O)c(O)c2)oc2cc(O)cc(O)c12` [LUTEOLIN], the IC50 in assay [1] stood at 20000 nM.
Still for that read-out and setting: the same measure for `O=c1c(O)c(-c2ccc(O)c(O)c2)oc2cc(O)cc(O)c12` [QUERCETIN]: 40000 nM.
